LGR2 antag – Drosophila LGR2 receptor signaling inhibition; inhibition, % at 9.99 µM; AID 720647; 380,000 compounds, 0.35% hits; HEK293 LGR2, CRE-luciferase, bursicon-stimulated, 4 h;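 active = drop in luminescence signal, shown as inhibition above about 50% in the replicate tests, limit read from the data, passing the limit was not always enough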;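 also: agonist challenge used bursicon conditioned medium at about half maximal strength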
TWEAK-Fn14 inh – blocks TWEAK-Fn14 interaction in a reporter cell assay; 360,000 compounds, 2% hits; inhibition, % at 10 µM; TWEAK-stimulated Fn14 reporter cells, luciferase luminescence, 8 h; in the data active = inhibition above about 50%
EWS-Fli inh – blocks EWS/Fli oncoprotein-driven transcription | A673 NR0B1-luciferase reporter, viability-normalised | inhibition, % at 12.6 µM | 350,000 compounds, 0.67% hits;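 active = mean inhibition of at least 50% after viability correction, with every replicate also passing that limit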;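 also: firefly luciferase signal divided by Alamar Blue viability fluorescence both relative to DMSO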
FN deposition inh – fibronectin deposition inhibition; AH1F fibroblasts, Alexa488-fibronectin deposition fluorescence, overnight; 350,000 compounds, 0.086% hits; inhibition, % at 12.6 µM;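 active = mean inhibition across replicates of 30% or more, regardless of how many single replicates reach that level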;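 also: positive control wells lacked labelled fibronectin entirely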
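Assay system: AH1F fibroblasts assembling fluorescent fibronectin matrix; Amount: 10000 AH1F cells per well; Buffer or medium: DMEM, 2% serum; Probe or stimulus: Alexa488-fibronectin, 24 nM final in well; Doses: single compound dose, delivered by pin transfer; Incubation: 1 h adhesion, overnight exposure; Measured by: fluorescence 485/525 nm; Read-out: fibronectin deposition inhibition.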
TROY signal inh – inhibitors of TROY-dependent NF-kB signaling | AID 1347056 | 360,000 compounds, 0.98% hits | inhibition, % at 10 µM | Q293 LMP1-TROYcd NF-kB luciferase reporter, 4 h;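 active = compounds whose plate-normalised and pattern-corrected inhibition of the luciferase reporter signal at the single screening dose is 50% or more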
XiGFP reactiv – activators of X-chromosome reactivation in mouse fibroblasts. XiGFP mouse fibroblasts, % GFP-positive cells imaging, 3 d; cells co-treated with 5-aza-dC sensitizer; scaled so ellipticine positive control = 100%. activation, % at 7.58 µM. 360,000 compounds, 0.055% hits;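 active = mean normalized replicate activation at least 10% and every replicate at or above 10%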;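 also: 0% = median of on-plate neutral control wells and 100% = ellipticine 6 µM median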
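Schedule: 3 d treatment, 15 min room-temperature fixation; system: 68-5-11 XiGFP fibroblast line; buffer or medium: DMEM plus 5-aza-dC sensitizer; control set: ellipticine 6 µM positive control; compound: one concentration, pinned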
An asterisk follows results filed as active; i = inactive; ? = inconclusive; / = no result shown. A selection: hits, their analogues and other compounds. The true share with any hit is near 2.3%.

SMILES	LGR2 antag	TWEAK-Fn14 inh	EWS-Fli inh	FN deposition inh	TROY signal inh	XiGFP reactiv
c1ccc2c(c1)CCN(c1ncnc3c1[nH]c1ccccc13)C2	/	84.7*	/	-4.9	48.0	/
COc1ccc(C(=O)CSC(=S)N2CCCCC2)cc1	/	60.4*	/	/	12.4	/
CN1C(=O)c2cc(NC(=O)c3cccs3)ccc2OC[C@@H]2O[C@@H](CC(=O)N3CCCCC3)CC[C@@H]21	11.2	/	-2.9	-1.6	/	0.4
COC(=O)C(CC#Cc1ccc2c(c1)[C@]1(C(=O)N2)[C@H](C(=O)NC[C@H](O)c2ccccc2)[C@H]2C(=O)O[C@H](c3ccccc3)[C@H](c3ccccc3)N2[C@@H]1c1ccccc1OCCO)C(=O)OC	/	/	70.9*	/	/	/
CC(=O)N(CCCN(C)C)CCC(C)CCC=C(C)C (stereo unspecified)	-3.7	0.2	/	/	-10.2	/
COc1cc(-c2cc(=O)c3ccc(O)cc3o2)cc(OC)c1OC	9.2	-14.8	5.7	/	-6.0	/
CN1C(=O)c2cc(NC(=O)Nc3ccccc3)ccc2OC[C@@H]2O[C@H](CC(=O)O)CC[C@@H]21	6.6	/	6.7	-3.2	/	1.9
O=C(CN1CCOCC1)N[C@@H]1CC[C@@H](CCNC(=O)Nc2cc(F)ccc2F)O[C@H]1CO	-0.1	/	-4.4	-25.4	/	0.5
COc1ccc(-c2cn[nH]c2-c2ccc(OCC(=O)NN)cc2O)cc1	6.6	53.8*	-3.4	7.9	42.0	0.0
COc1ccc(N=N/C(=C\O)C(=O)c2cccs2)cc1	-24.7	68.9*	-23.5	/	9.2	0.0
Cc1c[n+](CC(=O)c2ccccc2)cs1	-5.2	90.0*	1.0	-7.6	4.5	0.0
O=C(COc1ccc(CO)cc1Cl)Nc1ccc(F)cc1	/	62.8*	/	2.3	6.8	/
O=C(C1CCCCC1)N1CC2(C1)[C@H](c1ccccc1)[C@H](CO)N2Cc1cncnc1	-6.6	/	-2.2	4.1	/	0.2
CN(C)S(=O)(=O)c1ccc(-c2csc(N/N=C/c3ccc(O)cc3)n2)cc1	5.8	98.7*	55.8*	0.0	68.7*	0.7
O=C(c1ccc(Cl)c([N+](=O)[O-])c1)N1CCN(c2ccccn2)CC1	7.8	-29.0	-15.1	2.9	4.5	0.1
CCCCC(CCC(=O)O)(C(=O)OCC)c1csc(N)n1 (stereo unspecified)	/	73.4*	/	/	/	/
CO[C@@H]1CN(C)C(=O)c2cc(NC(=O)C3CCCCC3)ccc2OC[C@H](C)N(Cc2nccs2)C[C@@H]1C	2.2	/	8.7	-0.6	/	0.4
O=C1OC(c2ccccc2)(c2cc(Br)ccc2O)c2ccccc21 (stereo unspecified)	23.7	55.9*	-8.5	0.3	74.3*	-0.1
N/C(=N\OC(=O)c1cccc(F)c1)c1ccccn1	?	84.0*	29.1	-14.1	61.0*	0.0
Cc1cccc(OCCCCn2c(CO)nc3ccccc32)c1	11.0	-1.6	-2.4	-0.5	5.0	0.2
c1ccc(CN2CCN(c3ncnc4c3[nH]c3ccccc34)CC2)cc1	/	96.5*	/	/	66.6*	/
CC(=O)Oc1ccc2occ(-c3ccccc3)c2c1	-33.1	53.6*	-57.4	7.4	23.6	0.1
COc1ccccc1/C=N\Nc1ccccc1[N+](=O)[O-]	-59.4	-13.2	-55.1	0.3	-40.2	0.0
Cc1ccc(Nc2nc(N)c3ccccc3n2)cc1C	80.6*	68.4*	44.2	-1.1	26.5	0.0
COc1cccc(-c2cnc3c(NC(C)=O)cc(-c4ccc(OC)c(OC)c4)cn23)c1	1.2	14.1	13.1	3.2	-5.9	0.0
C[C@@H]1CCCCO[C@@H](CN(C)S(=O)(=O)c2ccc(F)cc2)[C@@H](C)CN([C@H](C)CO)C(=O)c2cc(NC(=O)Cc3ccccc3)ccc2O1	-2.8	/	4.5	-2.1	/	0.0
C[C@H](CO)N1C[C@H](C)[C@@H](CN(C)C(=O)Nc2ccccc2)OCCCC[C@H](C)Oc2ccc(NC(=O)Nc3ccc(C(F)(F)F)cc3)cc2C1=O	/	/	/	/	/	0.4
CC(=O)OC[C@]12CC[C@H]3[C@@](C)(CC[C@H]4C(C)(C)CCC[C@]34C)[C@@H]1CC(C1=CC(=O)OC1O)O2 (stereo partly specified)	/	107.7*	55.7*	/	88.2*	/
O=C(Cc1ccccc1)Nc1ccc(NC(=O)c2ccco2)nc1	/	-12.8	/	-9.7	-91.0	/
CCCC(C(=O)NC(C)(C)C)N(CC1CCCO1)C(=O)CNS(=O)(=O)c1ccc(F)cc1 (stereo unspecified)	1.8	85.2*	-5.0	0.7	-4.7	0.1

Source: PubChem (several laboratories)
